By Kd is commonly meant the constant that tells how readily two partners part at equilibrium. Low values mean tighter binding, high ones weaker binding. By IC50 is commonly meant the midpoint of a concentration-inhibition curve.

One molecule from ChEMBL document CHEMBL4049460, “Trisubstituted Imidazoles with a Rigidized Hinge Binding Motif Act As Single Digit nM Inhibitors of Clinically Relevant EGFR L858R/T790M and L858R/T790M/C797S Mutants: An Example of Target Hopping” (J Med Chem, 2017) can be followed below.

Activity calls are given as the source filed them. The rule behind the calls is not given here. Bounds are passed on as bounds.

Data set [1] relates to Epidermal growth factor receptor (Homo sapiens), P00533 [T790M]. Nature of the data set: Inhibition of recombinant human N-terminally GST-His6 tagged EGFR T790M mutant (H672 to A1210 residues) C-terminal fragment harboring 3C cleavage site expressed in Baculovirus infected Sf9 cells assessed as residual activity at 1 uM in presence of [33-gamma]-ATP after 60 mins by scintillation counting method relative to control.

Data set [2] deals with Mitogen-activated protein kinase kinase kinase kinase 5 (Homo sapiens) (UniProt Q9Y4K4). Nature of the data set: Inhibition of MAP4K5 (unknown origin) assessed as residual activity at 1 uM in presence of [33-gamma]-ATP after 60 mins by scintillation counting method relative to control.
The subject of data set [3] is Epidermal growth factor receptor (Homo sapiens), P00533 [L858R]. Briefly: Inhibition of recombinant human N-terminally GST-His6 tagged EGFR L858R mutant (H672 to A1210 residues) C-terminal fragment harboring 3C cleavage site expressed in Baculovirus infected Sf9 cells assessed as residual activity at 1 uM in presence of [33-gamma]-ATP after 60 mins by scintillation counting method relative to control.

The target in data set [4] is T1, Epidermal growth factor receptor (Homo sapiens, UniProt P00533, L858R/T790M). Nature of the data set: Binding affinity to human EGFR L858R/T790M double mutant (669 to 1011 residues) expressed in mammalian system preincubated for 1 hr followed by 30 fold dilution measured after 5 hrs. The procedure, abridged: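 Competition binding against an immobilized active-site-directed ligand; Kd read out. Compound and kinase combined and equilibrated 1 h, then diluted 30-fold in reaction buffer and equilibrated a further 5 h (study arm B).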

Data set [5] has as its system Epidermal growth factor receptor (Homo sapiens), P00533 [L861Q]. Nature of the data set: Inhibition of recombinant human N-terminally GST-His6 tagged EGFR L861Q mutant (H672 to A1210 residues) C-terminal fragment harboring 3C cleavage site expressed in Baculovirus infected Sf9 cells assessed as residual activity at 1 uM in presence of [33-gamma]-ATP after 60 mins by scintillation counting method relative to control.

Data set [6] addresses Mitogen-activated protein kinase kinase kinase kinase 4 (Homo sapiens) (UniProt O95819). Briefly: Inhibition of recombinant human N-terminally GST-His6 tagged MAP4K4 (A7 to W1320 residues) harboring 3C-cleavage site expressed in Baculovirus infected Sf9 cells assessed as residual activity at 1 uM in presence of [33-gamma]-ATP after 60 mins by scintillation counting method relative to control.

Data set [7] has as its target T2, Epidermal growth factor receptor (Homo sapiens, UniProt P00533, L858R). Nature of the data set: Binding affinity to human EGFR L858R mutant (669 to 1011 residues) expressed in bacterial system incubated for 1 hr. The procedure, abridged: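 Competition binding: compound's ability to displace an immobilized, active-site-directed ligand from the kinase, reported as Kd. Compound and kinase were combined and equilibrated 1 h without dilution before read-out.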

Data set [8] deals with Mitogen-activated protein kinase 14 (Homo sapiens, UniProt Q16539). Nature of the data set: Inhibition of recombinant full-length human p38alpha MAPK (M1 to S360 residues) expressed in Escherichia coli at 1 uM in presence of [33-gamma]-ATP after 60 mins by scintillation counting method.
Data set [9] has as its target Serine/threonine-protein kinase 25 (Homo sapiens) (UniProt O00506). Briefly: Inhibition of STK25 (unknown origin) assessed as residual activity at 1 uM in presence of [33-gamma]-ATP after 60 mins by scintillation counting method relative to control.
The target of data set [10] is Mitogen-activated protein kinase 9 (Homo sapiens) (UniProt P45984). Nature of the data set: Inhibition of recombinant full-length human JNK2 (M1 to Y424 residues) expressed in Escherichia coli assessed as residual activity at 1 uM in presence of [33-gamma]-ATP after 60 mins by scintillation counting method relative to control.
Data set [11] concerns the target MAP kinase-activated protein kinase 2 (Homo sapiens) (UniProt P49137). Nature of the data set: Inhibition of recombinant full-length human MAPKAPK2 (M1 to L370 residues) expressed in Baculovirus infected Sf9 cells assessed as residual activity at 1 uM in presence of [33-gamma]-ATP after 60 mins by scintillation counting method relative to control.
Data set [12] concerns the target Receptor tyrosine-protein kinase erbB-2 (Homo sapiens) (UniProt P04626). Nature of the data set: Inhibition of recombinant wild-type human N-terminally GST-His6 tagged ERBB2 (Q679 to V1255 residues) C-terminal fragment harboring thrombin cleavage site expressed in Baculovirus infected Sf9 cells assessed as residual activity at 1 uM in presence of [33-gamma]-ATP after 60 mins by scintillation counting method relative to control.

Data set [13] is filed under the species Homo sapiens. Nature of the data set: Inhibition of recombinant human N-terminally GST-His6 tagged EGFR del 747-749/A750P mutant (H672 to A1210 residues) C-terminal fragment harboring 3C cleavage site expressed in Baculovirus infected Sf9 cells assessed as residual activity at 1 uM in presence of [33-gamma]-ATP after 60 mins by scintillation counting method relative to control.

The target of data set [14] is T2, Epidermal growth factor receptor. Briefly: Inhibition of recombinant human GST-tagged EGFR L858R mutant cytoplasmic domain expressed in baculovirus expression system preincubated for 20 mins followed by addition of [33P]-ATP measured after 2 hrs by filter-binding method. The note with it: read-out: IC50.
Data set [15] concerns the target Epidermal growth factor receptor (Homo sapiens, UniProt P00533). Briefly: Ratio of Kd for wild-type human EGFR (669 to 1011 residues) after 1 hr to Kd for wild-type human EGFR (669 to 1011 residues) after 6 hrs. It counts as ADME. The procedure, abridged: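 Kd from competition with an immobilized active-site-directed ligand […]. Ratio compares 1 h compound–kinase equilibration against an arm with 6 h overall equilibration.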

The target of data set [16] is T1, Epidermal growth factor receptor. Nature of the data set: Binding affinity to human EGFR L858R/T790M double mutant (669 to 1011 residues) expressed in mammalian system incubated for 1 hr. The procedure, abridged:
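Competition binding of inhibitor against an immobilized active-site-directed ligand; Kd read out. Compound and kinase combined and equilibrated for 1 h without dilution (study arm C).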

Data set [17] is filed under the species Homo sapiens. Briefly: Inhibition of recombinant human N-terminally GST-His6 tagged EGFR del 752-759 mutant (H672 to A1210 residues) C-terminal fragment harboring 3C cleavage site expressed in Baculovirus infected Sf9 cells assessed as residual activity at 1 uM in presence of [33-gamma]-ATP after 60 mins by scintillation counting method relative to control.

The species named for data set [18] is Homo sapiens. Nature of the data set: Selectivity ratio of IC50 for p38alpha MAPK (unknown origin) to IC50 for recombinant human GST-tagged EGFR L858R/T790M double mutant cytoplasmic domain expressed in baculovirus expression system.
Data set [19] has as its system Epidermal growth factor receptor (Homo sapiens), P00533 [G719C]. Briefly: Inhibition of recombinant human N-terminally GST-His6 tagged EGFR G719C mutant (H672 to A1210 residues) C-terminal fragment harboring 3C cleavage site expressed in Baculovirus infected Sf9 cells assessed as residual activity at 1 uM in presence of [33-gamma]-ATP after 60 mins by scintillation counting method relative to control.

Data set [20] deals with T1, Epidermal growth factor receptor. Briefly: Inhibition of recombinant human GST-tagged EGFR L858R/T790M double mutant cytoplasmic domain expressed in baculovirus expression system preincubated for 20 mins followed by addition of [33P]-ATP measured after 2 hrs by filter-binding method.

MAP kinase-activated protein kinase 2 (Homo sapiens), sequence (P49137 whole entry, looked up, the tested form may be a part): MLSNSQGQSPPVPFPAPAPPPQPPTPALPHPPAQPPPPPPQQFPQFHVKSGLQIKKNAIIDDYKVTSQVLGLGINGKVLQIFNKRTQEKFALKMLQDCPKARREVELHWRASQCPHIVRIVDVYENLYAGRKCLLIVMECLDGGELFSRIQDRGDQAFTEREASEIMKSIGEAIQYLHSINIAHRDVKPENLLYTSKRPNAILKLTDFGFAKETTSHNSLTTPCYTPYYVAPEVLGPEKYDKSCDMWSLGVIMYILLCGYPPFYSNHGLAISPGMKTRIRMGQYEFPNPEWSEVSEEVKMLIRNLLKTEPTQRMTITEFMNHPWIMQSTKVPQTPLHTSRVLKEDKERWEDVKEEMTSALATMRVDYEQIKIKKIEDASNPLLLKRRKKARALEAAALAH
Mitogen-activated protein kinase 14, sequence (Q16539 whole entry, the tested form may be a part): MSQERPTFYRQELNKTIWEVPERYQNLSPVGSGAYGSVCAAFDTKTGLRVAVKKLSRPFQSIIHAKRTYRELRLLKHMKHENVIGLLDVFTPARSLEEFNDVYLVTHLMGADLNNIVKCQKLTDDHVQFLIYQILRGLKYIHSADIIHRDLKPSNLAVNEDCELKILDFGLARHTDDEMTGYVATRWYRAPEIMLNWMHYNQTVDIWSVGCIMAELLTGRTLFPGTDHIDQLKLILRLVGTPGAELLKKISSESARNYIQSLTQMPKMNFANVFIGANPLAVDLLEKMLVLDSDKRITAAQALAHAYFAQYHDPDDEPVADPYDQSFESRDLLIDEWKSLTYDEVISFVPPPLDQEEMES
Mitogen-activated protein kinase 9 (Homo sapiens), sequence (P45984 whole entry, looked up, the tested form may be a part): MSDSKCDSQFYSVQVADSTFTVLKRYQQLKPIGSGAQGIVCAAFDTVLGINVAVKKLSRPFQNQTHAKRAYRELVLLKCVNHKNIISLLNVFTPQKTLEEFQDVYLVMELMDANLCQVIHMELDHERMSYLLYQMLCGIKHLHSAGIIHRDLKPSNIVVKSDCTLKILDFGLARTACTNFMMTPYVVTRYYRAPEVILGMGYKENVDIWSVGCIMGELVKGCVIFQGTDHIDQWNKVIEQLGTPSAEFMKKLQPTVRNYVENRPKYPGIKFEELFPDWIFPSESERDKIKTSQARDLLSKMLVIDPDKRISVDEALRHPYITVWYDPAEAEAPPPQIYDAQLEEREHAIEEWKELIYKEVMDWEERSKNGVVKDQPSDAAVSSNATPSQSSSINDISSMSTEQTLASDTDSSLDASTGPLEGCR
Mitogen-activated protein kinase kinase kinase kinase 4 (Homo sapiens), sequence (O95819 2-1239 limits assumed): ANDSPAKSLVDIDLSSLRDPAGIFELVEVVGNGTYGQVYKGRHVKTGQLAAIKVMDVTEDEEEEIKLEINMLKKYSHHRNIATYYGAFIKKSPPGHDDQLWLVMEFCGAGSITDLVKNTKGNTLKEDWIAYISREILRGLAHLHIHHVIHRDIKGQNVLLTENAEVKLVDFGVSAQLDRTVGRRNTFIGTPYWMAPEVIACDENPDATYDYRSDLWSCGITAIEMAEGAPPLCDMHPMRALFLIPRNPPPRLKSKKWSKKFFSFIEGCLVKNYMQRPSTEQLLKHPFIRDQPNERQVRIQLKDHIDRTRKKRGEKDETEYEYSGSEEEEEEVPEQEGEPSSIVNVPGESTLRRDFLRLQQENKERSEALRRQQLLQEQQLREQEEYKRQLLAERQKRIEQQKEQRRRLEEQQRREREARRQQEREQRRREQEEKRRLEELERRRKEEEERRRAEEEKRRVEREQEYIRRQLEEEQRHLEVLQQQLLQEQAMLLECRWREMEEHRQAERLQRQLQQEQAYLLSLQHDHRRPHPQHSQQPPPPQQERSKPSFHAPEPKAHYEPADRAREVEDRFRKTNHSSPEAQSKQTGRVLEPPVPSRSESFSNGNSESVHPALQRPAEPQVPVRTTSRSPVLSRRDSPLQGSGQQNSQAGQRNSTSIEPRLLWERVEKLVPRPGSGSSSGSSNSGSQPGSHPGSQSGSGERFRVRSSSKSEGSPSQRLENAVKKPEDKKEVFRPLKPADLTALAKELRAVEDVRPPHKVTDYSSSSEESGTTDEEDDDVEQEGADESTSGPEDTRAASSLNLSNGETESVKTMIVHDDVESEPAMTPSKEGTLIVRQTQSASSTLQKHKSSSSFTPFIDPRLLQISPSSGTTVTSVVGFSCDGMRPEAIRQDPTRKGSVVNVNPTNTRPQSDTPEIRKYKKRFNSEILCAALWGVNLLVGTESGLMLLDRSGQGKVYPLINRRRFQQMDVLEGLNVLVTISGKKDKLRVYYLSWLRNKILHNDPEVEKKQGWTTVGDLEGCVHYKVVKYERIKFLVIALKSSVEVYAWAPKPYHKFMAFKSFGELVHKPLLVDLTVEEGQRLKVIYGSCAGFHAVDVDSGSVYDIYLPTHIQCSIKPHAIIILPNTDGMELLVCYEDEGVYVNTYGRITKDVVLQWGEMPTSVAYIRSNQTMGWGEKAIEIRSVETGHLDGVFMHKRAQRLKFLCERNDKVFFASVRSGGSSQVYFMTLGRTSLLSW
Mitogen-activated protein kinase kinase kinase kinase 5 (Homo sapiens), sequence (Q9Y4K4 whole entry, looked up, the tested form may be a part): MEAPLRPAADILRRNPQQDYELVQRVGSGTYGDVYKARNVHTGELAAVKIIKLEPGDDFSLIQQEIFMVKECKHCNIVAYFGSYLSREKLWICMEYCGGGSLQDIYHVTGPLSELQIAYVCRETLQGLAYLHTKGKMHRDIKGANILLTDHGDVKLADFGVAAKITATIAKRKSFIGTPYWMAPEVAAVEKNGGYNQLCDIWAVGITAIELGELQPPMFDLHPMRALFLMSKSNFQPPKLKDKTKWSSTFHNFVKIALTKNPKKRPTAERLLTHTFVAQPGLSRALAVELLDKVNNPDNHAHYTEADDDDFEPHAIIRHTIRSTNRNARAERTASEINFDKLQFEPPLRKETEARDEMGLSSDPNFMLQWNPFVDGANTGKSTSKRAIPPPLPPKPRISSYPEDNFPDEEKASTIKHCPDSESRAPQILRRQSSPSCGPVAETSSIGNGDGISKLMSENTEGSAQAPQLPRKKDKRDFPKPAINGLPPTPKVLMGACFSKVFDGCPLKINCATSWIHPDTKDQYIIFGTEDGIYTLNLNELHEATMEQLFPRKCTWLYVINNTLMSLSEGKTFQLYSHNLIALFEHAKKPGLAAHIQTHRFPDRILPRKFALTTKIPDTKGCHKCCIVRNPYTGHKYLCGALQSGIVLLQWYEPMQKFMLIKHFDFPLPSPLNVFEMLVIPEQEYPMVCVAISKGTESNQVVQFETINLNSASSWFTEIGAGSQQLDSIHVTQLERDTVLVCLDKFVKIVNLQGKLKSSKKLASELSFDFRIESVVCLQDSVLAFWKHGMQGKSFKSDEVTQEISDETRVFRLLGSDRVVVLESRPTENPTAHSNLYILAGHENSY
Serine/threonine-protein kinase 25 (Homo sapiens), sequence (O00506 whole entry, looked up, the tested form may be a part): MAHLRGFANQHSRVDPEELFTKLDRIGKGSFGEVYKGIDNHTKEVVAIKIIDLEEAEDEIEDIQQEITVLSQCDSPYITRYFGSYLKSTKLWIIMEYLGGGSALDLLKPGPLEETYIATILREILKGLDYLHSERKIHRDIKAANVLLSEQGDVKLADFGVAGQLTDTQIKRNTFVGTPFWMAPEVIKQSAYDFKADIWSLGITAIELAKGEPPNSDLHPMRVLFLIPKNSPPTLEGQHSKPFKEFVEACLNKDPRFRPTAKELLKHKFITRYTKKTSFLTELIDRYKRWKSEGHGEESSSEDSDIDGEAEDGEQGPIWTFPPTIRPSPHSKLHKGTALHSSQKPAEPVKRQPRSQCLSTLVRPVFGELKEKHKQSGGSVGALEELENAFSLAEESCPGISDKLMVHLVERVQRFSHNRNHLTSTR
Receptor tyrosine-protein kinase erbB-2 (Homo sapiens), sequence (P04626 whole entry, the tested form may be a part): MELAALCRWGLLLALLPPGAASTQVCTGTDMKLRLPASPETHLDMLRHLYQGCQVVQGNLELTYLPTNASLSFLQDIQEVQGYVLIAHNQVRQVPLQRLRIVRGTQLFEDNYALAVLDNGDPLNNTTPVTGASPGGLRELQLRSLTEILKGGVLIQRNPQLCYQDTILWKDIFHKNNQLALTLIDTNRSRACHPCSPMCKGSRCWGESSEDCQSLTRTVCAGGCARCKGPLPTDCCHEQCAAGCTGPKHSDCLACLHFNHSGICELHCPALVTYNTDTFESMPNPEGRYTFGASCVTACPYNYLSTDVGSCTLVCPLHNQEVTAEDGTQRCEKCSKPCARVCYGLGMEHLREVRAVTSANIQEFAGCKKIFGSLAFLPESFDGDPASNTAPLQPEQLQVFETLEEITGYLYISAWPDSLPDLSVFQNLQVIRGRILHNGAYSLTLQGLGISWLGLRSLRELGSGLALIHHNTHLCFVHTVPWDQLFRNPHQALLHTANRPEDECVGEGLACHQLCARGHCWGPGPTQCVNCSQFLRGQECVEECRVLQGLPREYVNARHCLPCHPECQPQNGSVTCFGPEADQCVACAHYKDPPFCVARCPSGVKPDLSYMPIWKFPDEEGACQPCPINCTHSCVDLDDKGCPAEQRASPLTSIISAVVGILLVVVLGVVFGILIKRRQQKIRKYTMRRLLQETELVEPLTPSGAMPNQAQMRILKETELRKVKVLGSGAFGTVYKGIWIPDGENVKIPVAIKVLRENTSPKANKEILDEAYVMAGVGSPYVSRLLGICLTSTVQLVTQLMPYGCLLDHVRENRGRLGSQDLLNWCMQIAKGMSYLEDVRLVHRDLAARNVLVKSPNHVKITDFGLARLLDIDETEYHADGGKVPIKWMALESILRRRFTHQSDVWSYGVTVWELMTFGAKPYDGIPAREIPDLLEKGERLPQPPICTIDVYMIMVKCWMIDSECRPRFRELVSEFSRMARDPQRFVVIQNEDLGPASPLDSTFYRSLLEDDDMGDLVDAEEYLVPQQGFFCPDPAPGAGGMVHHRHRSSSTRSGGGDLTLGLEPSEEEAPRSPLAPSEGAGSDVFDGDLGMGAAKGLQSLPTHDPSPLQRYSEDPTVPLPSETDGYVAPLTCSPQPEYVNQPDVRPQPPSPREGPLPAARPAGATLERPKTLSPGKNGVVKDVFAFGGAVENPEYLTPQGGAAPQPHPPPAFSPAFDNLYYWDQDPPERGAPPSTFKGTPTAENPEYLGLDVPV

Regarding `C=CC(=O)Nc1cccc(-c2c[nH]c3nccc(-c4[nH]c(CCCO)nc4-c4ccc(F)cc4)c23)c1`, the Activity was found to be 12% in data set [1]; 2% in data set [2]; 6% in data set [3]; 3% in data set [5]; 1% in data set [6]; 49% in [9]. In addition, the Activity in data set [10] was found to be 37%; in data set [11], 48%; in [12], 17%; in the data set filed under Homo sapiens [13] it was 6%; in the data set listed under Homo sapiens [17], 6%; in data set [19], 37%. The equilibrium dissociation constant (Kd) came out at 14 nM in [4], 0.93 nM in [7] and 13 nM in data set [16]. In [8], the inhibition entry is “Active”. The figures for the half-maximal inhibitory concentration (IC50) in data set [14] and in [20] were under 0.3 nM and 1.52 nM, respectively. Moreover, the Ratio in data set [15] was in the range of 3 to 5. Further, in the data set listed under Homo sapiens [18], the Ratio IC50 came out at 140.
